Among the data in ChEMBL document CHEMBL4706601, “The endocannabinoid system dual-target ligand N-cycloheptyl-1,2-dihydro-5-bromo-1-(4-fluorobenzyl)-6-methyl-2-oxo-pyridine-3-carboxamide improves disease severity in a mouse model of multiple sclerosis” (Eur J Med Chem, 2020) are Activity, Ki and IC50 values, retold here.

As usually defined, the Ki is the dissociation constant of the complex between target and ligand, obtained from inhibition or displacement. Usually IC50 stands for the midpoint of a concentration-inhibition curve. Low readings indicate greater potency, high ones weaker potency.

Experiment [1] deals with Mus musculus. Nature of the experiment: In vivo agonist activity at CB1R in BALB/c mouse assessed as reduction in body temperature at 5 mg/kg, ip measured after 1 hr by tetrad test. In kind it is functional, organism-based. In short, it runs like this: (§1)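 BALB/c mice given 5 mg/kg i.p. in DMSO (20 µL), tested 1 h later. Rectal temperature change from basal; catalepsy by bar test (4 cm bar, 120 s cut-off); locomotion by rotarod latency to fall at 4 rpm (120 s cut-off, 3 trials); analgesia by hot plate at 54-56 °C, first paw lick or shake. n = 5-20 per group.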

Another experiment concerns the target Cannabinoid receptor 1 (Homo sapiens, UniProt P21554). Nature of the experiment: Displacement of [3H]CP55940 from recombinant human CB1R expressed in CHO cell membranes incubated for 90 mins. Set-up: species or system Membrane.
The target in another experiment is Cannabinoid receptor 2 (Homo sapiens, UniProt P34972). Put plainly: Displacement of [3H]CP55940 from recombinant human CB2R expressed in CHO cell membranes incubated for 90 mins. Set-up: species or system Membrane. In general terms: Loss of bound radioactivity is the signal in a displacement assay; it reports binding, not function.
Experiment [2] has as its target T1, Fatty-acid amide hydrolase 1 (Homo sapiens, UniProt O00519).
T1 sequence (O00519 whole entry): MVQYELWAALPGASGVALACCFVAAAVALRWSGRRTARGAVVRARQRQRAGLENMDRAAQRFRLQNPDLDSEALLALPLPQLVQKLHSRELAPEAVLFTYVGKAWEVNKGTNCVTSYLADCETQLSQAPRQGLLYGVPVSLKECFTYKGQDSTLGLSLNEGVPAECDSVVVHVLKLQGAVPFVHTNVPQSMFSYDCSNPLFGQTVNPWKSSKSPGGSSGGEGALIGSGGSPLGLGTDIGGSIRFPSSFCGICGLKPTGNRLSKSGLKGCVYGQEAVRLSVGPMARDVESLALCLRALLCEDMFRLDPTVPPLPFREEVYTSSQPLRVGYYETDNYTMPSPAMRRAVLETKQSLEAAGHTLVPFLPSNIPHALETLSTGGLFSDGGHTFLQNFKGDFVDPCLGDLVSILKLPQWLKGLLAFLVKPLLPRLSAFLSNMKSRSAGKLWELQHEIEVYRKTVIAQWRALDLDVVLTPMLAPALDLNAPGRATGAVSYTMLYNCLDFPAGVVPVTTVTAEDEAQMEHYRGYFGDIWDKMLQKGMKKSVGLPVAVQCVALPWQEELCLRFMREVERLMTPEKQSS
Nature of the experiment: Inhibition of FAAH in human U937 cells using [ethanolamine-1-3H]AEA as substrate preincubated for 15 mins followed by substrate addition and measured after 15 mins by liquid scintillation spectroscopy. In kind it is cell-based, U-937. In short, it runs like this:
(§2)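 Intact U937 cells, 10^6 per condition, pre-incubated with compound 15 min at 37 °C with shaking (screen at 10 μM; full curves for hits). Substrate: 1 μM AEA with 1 nM [3H]AEA (FAAH) or 10 μM 2-OG with 5 nM [3H]2-OG (MAGL), 15 min at 37 °C. Stopped with CHCl3:MeOH 1:1, aqueous tritium counted; mean ± SD, ≥3 experiments in triplicate.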

Another experiment deals with T2, Monoglyceride lipase (Homo sapiens, UniProt Q99685).
T2 sequence (Q99685 whole entry): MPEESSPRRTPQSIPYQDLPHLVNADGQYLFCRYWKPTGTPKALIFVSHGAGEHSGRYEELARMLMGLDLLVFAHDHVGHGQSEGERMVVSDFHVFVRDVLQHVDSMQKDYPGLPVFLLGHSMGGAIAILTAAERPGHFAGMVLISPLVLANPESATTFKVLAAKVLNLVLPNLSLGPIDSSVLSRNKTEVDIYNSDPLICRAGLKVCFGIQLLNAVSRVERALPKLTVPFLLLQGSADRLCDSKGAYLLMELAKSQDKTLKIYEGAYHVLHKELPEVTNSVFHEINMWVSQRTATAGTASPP
Put plainly: Inhibition of MAGL in human U937 cells using [glycerol-1,2,3-3H]2-OG as substrate preincubated for 15 mins followed by substrate addition and measured after 15 mins by liquid scintillation spectroscopy. The class given is cell-based, U-937. In short, it runs like this:
as §2

Experiment [3] has as its target T3, Monoacylglycerol lipase ABHD6 (Homo sapiens, UniProt Q9BV23).
T3 sequence (Q9BV23 whole entry): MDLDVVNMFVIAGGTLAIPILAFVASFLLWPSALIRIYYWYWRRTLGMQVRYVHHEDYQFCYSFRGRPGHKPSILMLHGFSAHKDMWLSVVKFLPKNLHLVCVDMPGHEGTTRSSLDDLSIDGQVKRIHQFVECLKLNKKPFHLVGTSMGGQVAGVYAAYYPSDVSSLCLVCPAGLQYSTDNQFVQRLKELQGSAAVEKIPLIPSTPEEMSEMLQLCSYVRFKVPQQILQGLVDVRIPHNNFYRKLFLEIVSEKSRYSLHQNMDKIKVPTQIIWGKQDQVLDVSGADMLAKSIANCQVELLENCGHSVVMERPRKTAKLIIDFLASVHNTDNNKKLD
Put plainly: Inhibition of human ABHD6 expressed in HEK293 cells using 2-OG as substrate preincubated for 30 mins followed by substrate addition and measured after 5 mins by liquid scintillation spectroscopy. In kind it is cell-based. In a few lines: (§3)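 Homogenates (40 µg) from HEK293 stably expressing hABHD6 or hABHD12 pre-incubated with compound 30 min at 37 °C in […], 0.1% BSA, pH 7.6; then 10 μM 2-OG for 5 min at 37 °C. Aqueous phase tritium counted after CHCl3:MeOH stop; no-enzyme blanks and non-transfected HEK293 hydrolysis subtracted. Controls WWL70 10 μM, THL 20 μM.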

Experiment [4] addresses T4, Lysophosphatidylserine lipase ABHD12 (Homo sapiens, UniProt Q8N2K0).
T4 sequence (Q8N2K0 whole entry): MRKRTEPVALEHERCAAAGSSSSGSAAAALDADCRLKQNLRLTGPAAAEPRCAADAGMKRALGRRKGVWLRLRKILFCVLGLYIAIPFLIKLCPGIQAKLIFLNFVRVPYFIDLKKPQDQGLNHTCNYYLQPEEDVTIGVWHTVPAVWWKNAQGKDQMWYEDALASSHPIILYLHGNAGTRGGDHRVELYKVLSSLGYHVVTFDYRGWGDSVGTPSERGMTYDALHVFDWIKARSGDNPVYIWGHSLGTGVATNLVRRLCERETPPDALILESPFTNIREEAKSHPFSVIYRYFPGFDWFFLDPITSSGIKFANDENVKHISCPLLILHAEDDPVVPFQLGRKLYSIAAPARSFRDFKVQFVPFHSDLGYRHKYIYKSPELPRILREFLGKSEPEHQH
Nature of the experiment: Inhibition of human ABHD12 expressed in HEK293 cells using 2-OG as substrate preincubated for 30 mins followed by substrate addition and measured after 5 mins by liquid scintillation spectroscopy. The class given is cell-based. In a few lines: as §3

Experiment [5] concerns Mus musculus. Put plainly: In vivo agonist activity at CB1R in BALB/c mouse assessed as reduction in spontaneous locomotion at 5 mg/kg, ip measured after 1 hr by rotarod test. The class given is functional, organism-based. In short, it runs like this:
as §1
(In the rotarod test animals must keep their balance on a rotating rod.)

Experiment [6] concerns Mus musculus. Nature of the experiment: In vivo agonist activity at CB1R in BALB/c mouse assessed as catalpesy-like behaviour by measuring increase in immobility time at 5 mg/kg, ip measured after 1 hr by bar test. In kind it is functional, organism-based. In a few lines:
as §1

The subject of experiment [7] is Mus musculus. Nature of the experiment: In vivo agonist activity at CB1R in BALB/c mouse assessed as induction of analgesia at 5 mg/kg, ip measured after 1 hr by hotplate test. The class given is functional, organism-based. In short, it runs like this:
as §1

Calls of active or inactive are those of the source. A value given as a limit tells only on which side of the number the result lay.

Chain of Cannabinoid receptor 1 (P21554 whole entry): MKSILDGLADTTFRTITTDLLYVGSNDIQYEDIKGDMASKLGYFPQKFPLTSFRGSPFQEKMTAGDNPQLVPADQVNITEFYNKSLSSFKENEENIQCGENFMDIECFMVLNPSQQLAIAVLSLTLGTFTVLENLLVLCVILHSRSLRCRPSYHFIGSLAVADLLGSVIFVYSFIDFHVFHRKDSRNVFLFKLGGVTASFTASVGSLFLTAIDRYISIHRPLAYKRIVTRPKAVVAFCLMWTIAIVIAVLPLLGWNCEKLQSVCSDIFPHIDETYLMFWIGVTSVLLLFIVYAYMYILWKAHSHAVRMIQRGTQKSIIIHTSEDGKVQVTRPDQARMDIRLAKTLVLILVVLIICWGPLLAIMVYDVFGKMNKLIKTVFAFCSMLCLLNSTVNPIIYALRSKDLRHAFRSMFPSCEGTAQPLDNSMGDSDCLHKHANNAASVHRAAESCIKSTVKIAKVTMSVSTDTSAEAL
Chain of Cannabinoid receptor 2 (P34972 whole entry): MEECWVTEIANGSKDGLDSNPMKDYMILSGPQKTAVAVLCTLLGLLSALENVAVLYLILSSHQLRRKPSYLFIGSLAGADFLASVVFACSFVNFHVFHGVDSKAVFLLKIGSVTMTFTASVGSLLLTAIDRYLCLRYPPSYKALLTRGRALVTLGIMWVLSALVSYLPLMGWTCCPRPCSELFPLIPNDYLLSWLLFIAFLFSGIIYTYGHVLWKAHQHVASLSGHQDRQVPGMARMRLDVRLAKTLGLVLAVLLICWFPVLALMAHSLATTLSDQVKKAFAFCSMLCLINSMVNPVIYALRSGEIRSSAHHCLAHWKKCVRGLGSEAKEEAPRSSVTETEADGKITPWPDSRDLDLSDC

In the case of `COc1ccc(-c2cc(C(=O)NC3CCCCCC3)c(=O)n(Cc3ccc(F)cc3)c2C)cc1`, the result in the experiment with Mus musculus [1], in the experiment with Mus musculus [5], with Mus musculus [6] and with Mus musculus [7] was inactive. Further, the Ki at Cannabinoid receptor 1 was 9.8 nM; at Cannabinoid receptor 2, 26.2 nM. For the same molecule, the IC50 in [2] is 2000 nM; against Monoglyceride lipase, above 10000 nM; in experiment [3], 530 nM; in experiment [4] it was above 10000 nM.

As to `Cc1c(Br)cc(C(=O)NC2CCCCCC2)c(=O)n1Cc1ccc(F)cc1`, the result in the experiment on Mus musculus [1], in the experiment with Mus musculus [5], with Mus musculus [6] and with Mus musculus [7] was Active. The Ki at Cannabinoid receptor 1 was 2.9 nM; on Cannabinoid receptor 2 it was 1.5 nM. Moreover, the IC50 in experiment [2] was 5900 nM; at Monoglyceride lipase, above 10000 nM; in experiment [3], above 10000 nM; in experiment [4], above 10000 nM.
